Experimental data taken from ChEMBL document CHEMBL3632513, “Synthesis of donepezil-based multifunctional agents for the treatment of Alzheimer's disease” (Bioorg Med Chem Lett, 2015).
pIC50: −log10 of the molar value. Values after ≈ are worked out from the molar mass of the structure shown. Active and inactive are the calls of the source. No cut-off for these calls is given here.

Columns and labels:
Acetylcholinesterase = Acetylcholinesterase (Electrophorus electricus, UniProt O42275); test: Inhibition of electric eel AChE using acetylthiocholine iodide as substrate preincubated for 15 mins by Ellman's method
Acetylcholinesterase, sequence (O42275 whole entry): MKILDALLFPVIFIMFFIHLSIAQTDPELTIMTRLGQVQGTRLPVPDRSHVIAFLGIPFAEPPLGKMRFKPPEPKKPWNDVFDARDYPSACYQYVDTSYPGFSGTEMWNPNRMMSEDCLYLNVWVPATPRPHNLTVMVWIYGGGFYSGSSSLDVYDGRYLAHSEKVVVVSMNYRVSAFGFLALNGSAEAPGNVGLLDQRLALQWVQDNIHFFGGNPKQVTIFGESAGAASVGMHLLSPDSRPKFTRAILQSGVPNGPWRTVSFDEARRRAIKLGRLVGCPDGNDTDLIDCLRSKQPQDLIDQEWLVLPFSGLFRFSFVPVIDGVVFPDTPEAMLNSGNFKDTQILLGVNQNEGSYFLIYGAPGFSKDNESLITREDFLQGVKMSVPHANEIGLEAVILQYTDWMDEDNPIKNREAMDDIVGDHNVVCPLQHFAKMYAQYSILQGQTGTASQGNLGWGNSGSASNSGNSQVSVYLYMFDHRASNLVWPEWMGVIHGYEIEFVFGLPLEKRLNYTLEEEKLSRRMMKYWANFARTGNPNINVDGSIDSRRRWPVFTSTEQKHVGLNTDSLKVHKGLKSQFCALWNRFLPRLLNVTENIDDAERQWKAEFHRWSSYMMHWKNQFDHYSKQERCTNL

Cholinesterase = Cholinesterase (Equus caballus, UniProt P81908); test: Inhibition of equine serum BuChE using butyrylthiocholine iodide as substrate preincubated for 15 mins by Ellman's method
Cholinesterase, sequence (P81908 whole entry): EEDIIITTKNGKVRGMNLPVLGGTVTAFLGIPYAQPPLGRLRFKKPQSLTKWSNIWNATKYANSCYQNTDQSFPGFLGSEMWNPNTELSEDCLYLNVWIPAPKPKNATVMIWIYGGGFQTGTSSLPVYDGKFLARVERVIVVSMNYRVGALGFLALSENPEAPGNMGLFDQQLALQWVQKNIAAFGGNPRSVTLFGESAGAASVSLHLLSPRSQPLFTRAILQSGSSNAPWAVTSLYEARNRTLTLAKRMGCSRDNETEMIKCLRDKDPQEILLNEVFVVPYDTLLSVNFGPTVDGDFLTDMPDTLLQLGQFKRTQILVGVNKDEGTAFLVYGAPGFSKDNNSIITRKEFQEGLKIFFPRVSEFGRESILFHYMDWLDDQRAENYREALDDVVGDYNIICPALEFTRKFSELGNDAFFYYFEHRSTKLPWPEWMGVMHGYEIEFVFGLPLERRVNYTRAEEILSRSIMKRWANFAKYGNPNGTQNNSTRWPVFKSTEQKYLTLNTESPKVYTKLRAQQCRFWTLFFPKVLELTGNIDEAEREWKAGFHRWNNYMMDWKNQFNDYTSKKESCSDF

[1] = Selectivity ratio of IC50 for equine BuChE to IC50 for electric eel AChE
How it was run: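 Both IC50 values come from Ellman's method, using AChE from electric eel and BuChE from equine serum. Selectivity for AChE is calculated as IC50(BuChE)/IC50(AChE).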

[2] = biological target: Amyloid-beta precursor protein (Homo sapiens) (UniProt P05067); test: Inhibition of self-induced amyloid beta (1-42) aggregation (unknown origin) at 25 uM after 48 hrs by thioflavin T fluorescence method
Amyloid-beta precursor protein (Homo sapiens), sequence (P05067 whole entry): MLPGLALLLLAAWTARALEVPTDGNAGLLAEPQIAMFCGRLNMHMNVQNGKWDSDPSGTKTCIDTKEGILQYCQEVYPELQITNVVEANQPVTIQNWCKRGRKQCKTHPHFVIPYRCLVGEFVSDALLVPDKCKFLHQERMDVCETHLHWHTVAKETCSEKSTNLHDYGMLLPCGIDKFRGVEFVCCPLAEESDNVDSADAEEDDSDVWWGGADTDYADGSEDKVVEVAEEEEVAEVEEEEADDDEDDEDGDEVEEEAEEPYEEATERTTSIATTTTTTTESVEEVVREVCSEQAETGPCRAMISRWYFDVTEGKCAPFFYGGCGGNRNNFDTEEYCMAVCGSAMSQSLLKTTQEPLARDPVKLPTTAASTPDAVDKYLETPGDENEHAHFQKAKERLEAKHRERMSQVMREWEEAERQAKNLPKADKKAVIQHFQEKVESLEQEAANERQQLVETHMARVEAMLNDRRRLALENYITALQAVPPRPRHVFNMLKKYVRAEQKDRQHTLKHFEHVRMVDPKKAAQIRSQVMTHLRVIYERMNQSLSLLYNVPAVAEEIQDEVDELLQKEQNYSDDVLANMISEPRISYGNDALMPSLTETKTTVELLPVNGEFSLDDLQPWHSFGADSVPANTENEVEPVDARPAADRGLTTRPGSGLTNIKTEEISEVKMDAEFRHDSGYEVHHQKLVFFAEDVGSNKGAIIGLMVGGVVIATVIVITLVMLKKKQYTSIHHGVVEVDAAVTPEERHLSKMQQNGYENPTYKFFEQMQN
How it was run: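 Thioflavin T fluorometric assay of self-induced Aβ1–42 aggregation, with test compounds and the curcumin reference each at 25. Results are reported as percent inhibition of aggregation.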

[3] = Antioxidant activity assessed as DPPH scavenging activity at 10 to 60 ug/ml after 30 mins
[4] = Lipophilicity, log P of the compound by […]; type: physicochemical; conditions: octanol/water
[5] = biological target: Acetylcholinesterase (Electrophorus electricus) (UniProt O42275); test: Mixed-type of inhibition in electric eel AChE at 0.5 to 2 uM by Lineweaver-Burk plot method
Acetylcholinesterase (Electrophorus electricus), sequence (O42275 24-633 limits assumed): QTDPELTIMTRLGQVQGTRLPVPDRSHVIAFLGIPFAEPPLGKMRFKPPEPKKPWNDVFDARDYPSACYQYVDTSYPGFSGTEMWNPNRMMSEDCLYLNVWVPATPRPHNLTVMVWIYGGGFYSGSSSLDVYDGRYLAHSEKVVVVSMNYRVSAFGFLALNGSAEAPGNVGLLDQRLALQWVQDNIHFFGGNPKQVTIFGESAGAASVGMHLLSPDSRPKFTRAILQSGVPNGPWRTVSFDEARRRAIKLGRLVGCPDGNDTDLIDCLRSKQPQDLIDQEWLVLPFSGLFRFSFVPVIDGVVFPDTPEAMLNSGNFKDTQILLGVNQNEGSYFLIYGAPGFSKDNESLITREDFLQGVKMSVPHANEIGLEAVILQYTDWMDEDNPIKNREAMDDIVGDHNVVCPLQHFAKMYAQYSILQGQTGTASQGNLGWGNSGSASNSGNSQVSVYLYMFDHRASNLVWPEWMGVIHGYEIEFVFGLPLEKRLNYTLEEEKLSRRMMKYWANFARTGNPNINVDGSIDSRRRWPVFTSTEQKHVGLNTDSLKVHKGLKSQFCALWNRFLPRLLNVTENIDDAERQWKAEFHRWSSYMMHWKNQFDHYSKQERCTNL

[6] = Metal chelating activity of the compound assessed as Zn2+ complex formation after 20 mins by UV-vis spectrophotometry; type: physicochemical
[7] = biological target: Cholinesterase (Equus caballus) (UniProt P81908); test: Mixed-type of inhibition in equine BuChE at 10 to 40 uM by Lineweaver-Burk plot method
Cholinesterase (Equus caballus), sequence (P81908 whole entry): as the sequence (P81908 whole entry) above

[8] = biological target: Cholinesterase (Equus caballus) (UniProt P81908); test: Non-competitive inhibition in equine BuChE at 10 to 40 uM by Lineweaver-Burk plot method

Compound | pIC50 (Acetylcholinesterase) | pIC50 (Cholinesterase) | Ratio IC50 [1] | inhibition [2] | IC50 [3] | logP [4] | inhibition [5] | Activity [6] | inhibition [7] | inhibition [8]
COc1cc2c(cc1OC)C(=O)C(C(=O)Nc1ccccc1)C2 (centres undefined) | 6.04 | 5.50 | 3.4 | 14.3% | 61.28 µg/mL (≈ 197 µM) | 2.2 |  |  |  | 
Cc1c(C)c2c(c(C)c1O)CC[C@@](C)(CCC[C@H](C)CCC[C@H](C)CCCC(C)C)O2 [ALPHA-TOCOPHEROL] |  |  |  |  | 31.74 µg/mL (≈ 73.7 µM) |  |  |  |  | 
COc1cc2c(cc1OC)C(=O)C(C(=O)Nc1cccc(Cl)c1)C2 (centres undefined) | 6.33 | 5.65 | 4.8 | 37.4% | 76.32 µg/mL (≈ 221 µM) | 2.76 |  |  |  | 
CCOc1ccccc1NC(=O)C1Cc2cc(OC)c(OC)cc2C1=O (centres undefined) | 6.11 | 5.18 | 8.6 | 38.1% | 63.67 µg/mL (≈ 179 µM) | 2.42 |  |  |  | 
COc1cc2c(cc1OC)C(=O)C(C(=O)Nc1ccccc1Br)C2 (centres undefined) | 6.92 | 5.47 | 28.3 | 52.8% | 65.44 µg/mL (≈ 168 µM) | 3.03 |  |  |  | 
CCOc1ccc(NC(=O)C2Cc3cc(OC)c(OC)cc3C2=O)cc1 (centres undefined) | 6.24 | 5.58 | 4.5 | 40.8% | 48.16 µg/mL (≈ 136 µM) | 2.42 |  |  |  | 
CCc1ccccc1NC(=O)C1Cc2cc(OC)c(OC)cc2C1=O (centres undefined) | 6.07 | 5.20 | 7.3 | 21.8% | 55 µg/mL (≈ 162 µM) | 3.11 |  |  |  | 
CCOc1cccc(NC(=O)C2Cc3cc(OC)c(OC)cc3C2=O)c1 (centres undefined) | 6.11 | 5.41 | 5 | 28.3% | 44.89 µg/mL (≈ 126 µM) | 2.42 |  |  |  | 
COc1cc2c(cc1OC)C(=O)C(C(=O)Nc1cccc(Br)c1)C2 (centres undefined) | 6.48 | 5.61 | 7.4 | 31.9% | 58.88 µg/mL (≈ 151 µM) | 3.03 |  |  |  | 
CCc1cccc(NC(=O)C2Cc3cc(OC)c(OC)cc3C2=O)c1 (centres undefined) | 6.17 | 5.53 | 4.4 | 27.4% | 64.11 µg/mL (≈ 189 µM) | 3.11 |  |  |  | 
COc1cc2c(cc1OC)C(=O)C(C(=O)Nc1cccc(C)c1)C2 (centres undefined) | 6.11 | 5.65 | 2.9 | 19.1% | 55.83 µg/mL (≈ 172 µM) | 2.69 |  |  |  | 
COc1ccccc1NC(=O)C1Cc2cc(OC)c(OC)cc2C1=O (centres undefined) | 6.15 | 5.32 | 6.9 | 25.6% | 45.76 µg/mL (≈ 134 µM) | 2.08 |  |  |  | 
Cc1c(C)c2c(c(C)c1O)CCC(C)(C(=O)O)O2 (centres undefined) [TROLOX] |  |  |  |  | 20.87 µg/mL (≈ 83.4 µM) |  |  |  |  | 
COc1cc2c(cc1OC)C(=O)C(C(=O)Nc1cccc(F)c1)C2 (centres undefined) | 6.61 | 5.65 | 9.1 | 38.7% | 58.11 µg/mL (≈ 176 µM) | 2.36 |  |  |  | 
COc1cc2c(cc1OC)C(=O)C(C(=O)Nc1ccc(Cl)cc1)C2 (centres undefined) | 6.30 | 5.36 | 8.8 | 38.2% | 56.76 µg/mL (≈ 164 µM) | 2.76 |  |  |  | 
COc1cc2c(cc1OC)C(=O)C(C(=O)Nc1ccccc1F)C2 (centres undefined) | 7.10 | 5.49 | 40.1 | 55.3% | 75.68 µg/mL (≈ 230 µM) | 2.36 | Active | Active |  | 
COc1cccc(NC(=O)C2Cc3cc(OC)c(OC)cc3C2=O)c1 (centres undefined) | 6.27 | 5.68 | 3.9 | 30.2% | 38.94 µg/mL (≈ 114 µM) | 2.08 |  | Active | Active | Active
COc1ccc(NC(=O)C2Cc3cc(OC)c(OC)cc3C2=O)cc1 (centres undefined) | 6.28 | 5.54 | 5.5 | 34.5% | 49.47 µg/mL (≈ 145 µM) | 2.08 |  |  |  | 
COc1cc2c(cc1OC)C(=O)C(C(=O)Nc1ccccc1Cl)C2 (centres undefined) | 6.52 | 5.15 | 23.7 | 40.4% | 65.92 µg/mL (≈ 191 µM) | 2.76 |  |  |  | 
COc1cc2c(cc1OC)C(=O)C(C(=O)Nc1ccc(C)cc1)C2 (centres undefined) | 6.08 | 5.60 | 3.2 | 26.8% | 67.82 µg/mL (≈ 208 µM) | 2.69 |  |  |  | 
CCc1ccc(NC(=O)C2Cc3cc(OC)c(OC)cc3C2=O)cc1 (centres undefined) | 6.19 | 5.53 | 4.6 | 32.1% | 76.15 µg/mL (≈ 224 µM) | 3.11 |  |  |  | 
COc1cc2c(cc1OC)C(=O)C(C(=O)Nc1ccccc1C)C2 (centres undefined) | 6.44 | 5.51 | 8.5 | 40.3% | 43.74 µg/mL (≈ 134 µM) | 2.69 |  |  |  | 
COc1cc2c(cc1OC)C(=O)C(C(=O)Nc1ccc(F)cc1)C2 (centres undefined) | 6.96 | 5.58 | 24.1 | 45.4% | 54.96 µg/mL (≈ 167 µM) | 2.36 |  |  |  | 
COc1cc2c(cc1OC)C(=O)C(C(=O)Nc1ccc(Br)cc1)C2 (centres undefined) | 6.85 | 5.44 | 26.1 | 47.6% | 72.14 µg/mL (≈ 185 µM) | 3.03 |  |  |  | 
